ChEMBL document CHEMBL3867440, “Hernandezine, a Bisbenzylisoquinoline Alkaloid with Selective Inhibitory Activity against Multidrug-Resistance-Linked ATP-Binding Cassette Drug Transporter ABCB1” (J Nat Prod, 2016)

Legend:
[1] = biological target: T1, ATP-dependent translocase ABCB1 (Homo sapiens, UniProt P08183); experiment: Inhibition of ABCB1 in human NCI-ADR-RES cells assessed as reduction of calcein efflux at 1 uM by -based FACS analysis; assay type: cell-based
Method in brief: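 Trypsinized cells were resuspended in IMDM with 5% FCS. Calcein-AM was added to 3 × 10^5 cells in 4 mL IMDM, with or without 1 μM test compound or 3 μM tariquidar. Intracellular calcein fluorescence was read immediately by flow cytometry, with the drug-sensitive parental line run in parallel.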

[2] = biological target: T1, ATP-dependent translocase ABCB1; experiment: Inhibition of ABCB1 in human KBV1 cells assessed as potentiation of colchicine-induced cytotoxicity by measuring colchicine resistance ratio at 200 nM after 72 hrs by MTT assay relative to parental KB-3-1 cells (reference value: 55); assay type: cell-based; details: kbv1, 72 h, 0.2 µM
Method in brief: (§1)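 Cells were kept in drug-free DMEM with 10% FCS for 7 days before assay, then plated at 5000 cells/well for 24 h. Drug at various concentrations was added with a nontoxic fixed level of modulator for 72 h, and the read-out was MTT. IC50 came from fitted curves (≥3 experiments). RR = IC50 of the resistant line / IC50 of the parental line.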

[3] = biological target: T1, ATP-dependent translocase ABCB1; experiment: Inhibition of ABCB1 in human NCI-ADR-RES cells assessed as potentiation of doxorubicin-induced cytotoxicity by measuring doxorubicin resistance ratio at 100 nM after 72 hrs by MTT assay relative to parental OVCAR8 cells (reference value: 46); assay type: cell-based; details: ovcar-8, 72 h, 0.1 µM; method in brief: as §1
[4] = biological target: T1, ATP-dependent translocase ABCB1; experiment: Inhibition of ABCB1 in human NCI-ADR-RES cells assessed as potentiation of colchicine-induced cytotoxicity by measuring colchicine resistance ratio at 200 nM after 72 hrs by MTT assay relative to parental OVCAR8 cells (reference value: 59); assay type: cell-based; details: ovcar-8, 72 h, 0.2 µM; method in brief: as §1
KB 3-1 [5] = experiment: Induction of apoptosis in human KB-3-1 cells assessed as early apoptotic cells at 1 uM after 48 hrs by Annexin V-FITC/propidium iodide staining based FACS analysis (reference value: 5.1%); assay type: functional
KB 3-1 [6] = experiment: Potentiation of colchicine-induced apoptosis in human KB-3-1 cells assessed as early apoptotic cells at 1 uM after 48 hrs by Annexin V-FITC/propidium iodide staining based FACS analysis (reference value: 30.5%); assay type: functional
KB 3-1 [7] = experiment: Potentiation of colchicine-induced apoptosis in human KB-3-1 cells assessed as late apoptotic cells at 1 uM after 48 hrs by Annexin V-FITC/propidium iodide staining based FACS analysis (reference value: 25.7%); assay type: functional

T1 sequence (P08183 whole entry): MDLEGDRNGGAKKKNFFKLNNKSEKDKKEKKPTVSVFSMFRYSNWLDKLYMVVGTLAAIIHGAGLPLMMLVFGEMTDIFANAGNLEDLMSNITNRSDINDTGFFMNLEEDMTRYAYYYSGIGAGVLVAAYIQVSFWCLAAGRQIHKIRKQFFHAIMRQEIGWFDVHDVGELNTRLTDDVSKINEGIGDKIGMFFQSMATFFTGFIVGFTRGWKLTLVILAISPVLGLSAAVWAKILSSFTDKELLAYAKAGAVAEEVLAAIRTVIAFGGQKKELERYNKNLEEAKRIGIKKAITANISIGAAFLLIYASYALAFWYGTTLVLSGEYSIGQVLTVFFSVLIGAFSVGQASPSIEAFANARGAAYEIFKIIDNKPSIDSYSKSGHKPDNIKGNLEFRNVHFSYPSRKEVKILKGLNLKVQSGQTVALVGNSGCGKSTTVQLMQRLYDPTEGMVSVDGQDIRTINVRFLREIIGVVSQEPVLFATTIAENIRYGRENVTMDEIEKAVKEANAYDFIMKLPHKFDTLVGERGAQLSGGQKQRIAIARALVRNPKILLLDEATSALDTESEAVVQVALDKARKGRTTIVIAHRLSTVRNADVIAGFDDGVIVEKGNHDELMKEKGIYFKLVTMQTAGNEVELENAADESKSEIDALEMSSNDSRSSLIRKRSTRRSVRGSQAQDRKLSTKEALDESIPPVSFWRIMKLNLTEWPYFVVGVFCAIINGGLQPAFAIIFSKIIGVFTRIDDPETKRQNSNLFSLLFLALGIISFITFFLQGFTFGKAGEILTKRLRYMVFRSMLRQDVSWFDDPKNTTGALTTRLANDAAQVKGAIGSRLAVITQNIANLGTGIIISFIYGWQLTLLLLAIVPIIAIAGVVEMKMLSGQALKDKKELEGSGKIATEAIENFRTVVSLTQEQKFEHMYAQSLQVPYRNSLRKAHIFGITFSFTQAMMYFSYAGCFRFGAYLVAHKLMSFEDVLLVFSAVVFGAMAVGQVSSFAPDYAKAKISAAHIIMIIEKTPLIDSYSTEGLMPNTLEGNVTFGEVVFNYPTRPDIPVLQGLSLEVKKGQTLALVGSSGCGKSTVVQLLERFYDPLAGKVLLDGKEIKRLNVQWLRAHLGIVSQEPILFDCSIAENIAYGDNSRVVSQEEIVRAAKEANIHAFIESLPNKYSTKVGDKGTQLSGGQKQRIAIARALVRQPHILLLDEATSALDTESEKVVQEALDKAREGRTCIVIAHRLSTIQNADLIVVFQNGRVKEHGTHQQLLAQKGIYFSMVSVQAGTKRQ

inhibition (INH) [1]: Active
Structure (SMILES): COc1ccc2cc1Oc1ccc(cc1)C[C@H]1c3cc(c(OC)cc3CCN1C)Oc1c(OC)c(OC)c(OC)c3c1[C@H](C2)N(C)CC3 [HERNANDEZINE]
Ratio [2]: 13 | Ratio [3]: 11 | Ratio [4]: 10 | Activity (KB 3-1 [5]): 6.6% | Activity (KB 3-1 [6]): 31.1% | Activity (KB 3-1 [7]): 26.4%
